Assay results taken from ChEMBL document CHEMBL3525925, “In vitro studies on the oxidative metabolism of 20(s)-ginsenoside Rh2 in human, monkey, dog, rat, and mouse liver microsomes, and human liver s9” (Drug Metab Dispos, 2012).

Columns and labels:
Liver [1] = assay: Drug level in CD-1 mouse liver microsomes treated with 10 uM 20(S)-ginsenoside Rh2 for 60 mins by MS2 spectra; type: ADME; settings: 1 h
Method in brief: (§1)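 Rh2 at 10 μM final (from methanol stock; 0.1% v/v methanol final) in 100 mM potassium phosphate pH 7.4 with 2 mM NADPH, open-to-air tubes at 37°C. 3 min preincubation, then started with liver microsomes or S9 at 1 mg/ml protein. Incubated 60 min, stopped with equal volume ice-cold acetonitrile. Controls lacked NADPH; duplicates. Metabolites detected by LC/ion-trap MSn.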

Liver [2] = assay: Drug level in human liver S9 fraction treated with 10 uM 20(S)-ginsenoside Rh2 for 60 mins by MS2 spectra; type: ADME, subcellular; settings: s9, 1 h; method in brief: as §1
Liver microsome [3] = assay: Drug level in beagle dog liver microsomes treated with 10 uM 20(S)-ginsenoside Rh2 for 60 mins by MS2 spectra; type: ADME, Canis lupus familiaris; settings: 1 h; method in brief: as §1
Cytochrome P450 3A5 = Cytochrome P450 3A5 (Homo sapiens, UniProt P20815); assay: Drug level in human recombinant CYP3A5 treated with 10 uM 20(S)-ginsenoside Rh2 for 60 mins by MS2 spectra; type: ADME; settings: recombinant enzyme, 1 h
Method in brief: (§2)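 Recombinant human P450 (50 nM) with 10 μM Rh2 under the microsomal conditions: 100 mM potassium phosphate pH 7.4, 2 mM NADPH, 37°C for 60 min. Stopped with equal volume ice-cold acetonitrile. Run in duplicate; products analysed by LC/ion-trap MSn.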

Liver [4] = assay: Retention time in human liver S9 fraction treated with 10 uM 20(S)-ginsenoside Rh2 by MS2 spectra; type: ADME, subcellular
Method in brief: (§3)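 Samples: incubation mixed with equal volume methanol, centrifuged at 14,000g for 5 min, dried under nitrogen at 40°C, reconstituted. Separated on Eclipse XDB-C18 (4.6 × 150 mm, 5 μm) at 0.5 ml/min. Gradient: 0.1% formic acid in methanol against 0.1% formic acid in 5 mM ammonium acetate, 70% to 100% organic over 17 min. Ion-trap MSn detection.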

Liver microsome [5] = assay: Drug level in human liver microsomes treated with 10 uM 20(S)-ginsenoside Rh2 for 60 mins by MS2 spectra; type: ADME; settings: 1 h; method in brief: as §1
Liver microsome [6] = assay: Drug level in Sprague-Dawley rat liver microsomes treated with 10 uM 20(S)-ginsenoside Rh2 for 60 mins by MS2 spectra; type: ADME; settings: 1 h; method in brief: as §1
Cytochrome P450 3A4 = Cytochrome P450 3A4 (Homo sapiens, UniProt P08684); assay: Drug level in human recombinant CYP3A4 treated with 10 uM 20(S)-ginsenoside Rh2 for 60 mins by MS2 spectra; type: ADME; settings: recombinant enzyme, 1 h; method in brief: as §2
[7] = Drug level in cynomolgus monkey liver microsomes treated with 10 uM 20(S)-ginsenoside Rh2 for 60 mins by MS2 spectra; type: ADME, Macaca fascicularis; settings: 1 h; method in brief: as §1
Liver microsome [8] = assay: Retention time in human liver microsomes treated with 10 uM 20(S)-ginsenoside Rh2 by MS2 spectra; type: ADME; method in brief: as §3

Cytochrome P450 3A4, sequence (P08684 whole entry): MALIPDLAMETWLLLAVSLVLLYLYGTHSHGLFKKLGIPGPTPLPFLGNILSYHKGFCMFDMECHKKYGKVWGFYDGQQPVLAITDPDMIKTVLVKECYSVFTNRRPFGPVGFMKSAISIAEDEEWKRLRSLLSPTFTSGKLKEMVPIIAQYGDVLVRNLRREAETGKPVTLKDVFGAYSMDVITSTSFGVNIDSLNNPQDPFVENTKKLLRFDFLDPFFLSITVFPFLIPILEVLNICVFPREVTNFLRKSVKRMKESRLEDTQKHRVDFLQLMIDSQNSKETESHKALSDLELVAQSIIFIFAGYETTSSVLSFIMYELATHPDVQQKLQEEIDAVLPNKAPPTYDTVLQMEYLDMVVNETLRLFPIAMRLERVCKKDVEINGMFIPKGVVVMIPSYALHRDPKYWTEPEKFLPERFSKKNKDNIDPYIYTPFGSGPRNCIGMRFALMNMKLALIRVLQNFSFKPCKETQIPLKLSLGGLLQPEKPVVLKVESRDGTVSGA
Cytochrome P450 3A5, sequence (P20815 whole entry): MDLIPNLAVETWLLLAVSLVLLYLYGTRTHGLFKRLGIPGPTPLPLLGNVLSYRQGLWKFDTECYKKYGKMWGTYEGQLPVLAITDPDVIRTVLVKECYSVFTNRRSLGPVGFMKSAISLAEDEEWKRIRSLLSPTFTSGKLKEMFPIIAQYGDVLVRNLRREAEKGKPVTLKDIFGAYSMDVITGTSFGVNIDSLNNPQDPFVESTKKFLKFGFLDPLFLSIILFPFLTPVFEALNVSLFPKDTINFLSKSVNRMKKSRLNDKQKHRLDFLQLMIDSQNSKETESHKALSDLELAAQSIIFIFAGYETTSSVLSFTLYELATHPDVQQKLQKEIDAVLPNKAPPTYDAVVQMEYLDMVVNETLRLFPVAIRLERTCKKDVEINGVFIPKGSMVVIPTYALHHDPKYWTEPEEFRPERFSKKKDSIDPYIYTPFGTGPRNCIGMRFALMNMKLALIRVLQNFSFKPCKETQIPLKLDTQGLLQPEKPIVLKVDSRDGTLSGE

| Structure (SMILES) | Drug metabolism (Liver [1]) | Drug metabolism (Liver [2]) | Drug metabolism (Liver microsome [3]) | Drug metabolism (Cytochrome P450 3A5) | Retention_time (Liver [4]) | Drug metabolism (Liver microsome [5]) | Drug metabolism (Liver microsome [6]) | Drug metabolism (Cytochrome P450 3A4) | Drug metabolism [7] | Retention_time (Liver microsome [8]) |
| --- | --- | --- | --- | --- | --- | --- | --- | --- | --- | --- |
| C/C(=C/CC[C@](C)(O)[C@H]1CC[C@]2(C)[C@@H]1[C@H](O)C[C@@H]1[C@@]3(C)CC[C@H](O[C@@H]4O[C@H](CO)[C@@H](O)[C@H](O)[C@H]4O)C(C)(C)[C@@H]3CC[C@]12C)CO | metabolite_detected | metabolite_detected | metabolite_detected | metabolite_detected | 18.3 min | metabolite_detected | metabolite_detected | metabolite_detected | metabolite_detected | 18.3 min |
| CC1(C)[C@@H](O[C@@H]2O[C@H](CO)[C@@H](O)[C@H](O)[C@H]2O)CC[C@]2(C)[C@H]3C[C@@H](O)[C@@H]4[C@@H]([C@@](C)(O)CC[C@@H]5O[C@@]5(C)CO)CC[C@@]4(C)[C@]3(C)CC[C@@H]12 | metabolite_detected | metabolite_detected | metabolite_not_detected | metabolite_not_detected | 15.6 min | metabolite_detected | metabolite_detected | metabolite_detected | metabolite_detected | 15.6 min |
| C/C(=C\CC[C@](C)(O)[C@H]1CC[C@]2(C)[C@@H]1[C@H](O)C[C@@H]1[C@@]3(C)CC[C@H](O[C@@H]4O[C@H](CO)[C@@H](O)[C@H](O)[C@H]4O)C(C)(C)[C@@H]3CC[C@]12C)C(=O)O | metabolite_not_detected | metabolite_detected | metabolite_not_detected | metabolite_not_detected | 14 min | metabolite_detected | metabolite_detected | metabolite_detected | metabolite_detected | 14 min |
| CC(O)(CO)[C@@H]1CC[C@@](C)([C@H]2CC[C@]3(C)[C@@H]2[C@H](O)C[C@@H]2[C@@]4(C)CC[C@H](O[C@@H]5O[C@H](CO)[C@@H](O)[C@H](O)[C@H]5O)C(C)(C)[C@@H]4CC[C@]23C)O1 (stereo not given in full) | metabolite_detected | metabolite_detected | metabolite_not_detected | metabolite_not_detected | 16.2 min | metabolite_detected | metabolite_detected | metabolite_detected | metabolite_detected | 16.2 min |
| CC(C)(O)[C@@H]1CC[C@@](C)([C@H]2CC[C@]3(C)[C@@H]2[C@H](O)C[C@@H]2[C@@]4(C)CC[C@H](O[C@@H]5O[C@H](CO)[C@@H](O)[C@H](O)[C@H]5O)C(C)(C)[C@@H]4CC[C@]23C)O1 | metabolite_detected | metabolite_detected | metabolite_detected | metabolite_detected | 18.9 min | metabolite_detected | metabolite_detected | metabolite_detected | metabolite_detected | 18.9 min |
